Assay outcomes from PubChem BioAssay.
Only a sample is shown.
Apaf1 activ: activates human Apaf-1 apoptosome; O14727; Apaf-1 apoptosome caspase-3 activation, DEVD-Rh110 fluorescence; hits give low values; activity change, negative = activation, % at 20 µM; actives 0.31% (n = 330,000);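 active = activity change at or below -40% at 20 µM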
Target sequence (O14727 whole entry, looked up): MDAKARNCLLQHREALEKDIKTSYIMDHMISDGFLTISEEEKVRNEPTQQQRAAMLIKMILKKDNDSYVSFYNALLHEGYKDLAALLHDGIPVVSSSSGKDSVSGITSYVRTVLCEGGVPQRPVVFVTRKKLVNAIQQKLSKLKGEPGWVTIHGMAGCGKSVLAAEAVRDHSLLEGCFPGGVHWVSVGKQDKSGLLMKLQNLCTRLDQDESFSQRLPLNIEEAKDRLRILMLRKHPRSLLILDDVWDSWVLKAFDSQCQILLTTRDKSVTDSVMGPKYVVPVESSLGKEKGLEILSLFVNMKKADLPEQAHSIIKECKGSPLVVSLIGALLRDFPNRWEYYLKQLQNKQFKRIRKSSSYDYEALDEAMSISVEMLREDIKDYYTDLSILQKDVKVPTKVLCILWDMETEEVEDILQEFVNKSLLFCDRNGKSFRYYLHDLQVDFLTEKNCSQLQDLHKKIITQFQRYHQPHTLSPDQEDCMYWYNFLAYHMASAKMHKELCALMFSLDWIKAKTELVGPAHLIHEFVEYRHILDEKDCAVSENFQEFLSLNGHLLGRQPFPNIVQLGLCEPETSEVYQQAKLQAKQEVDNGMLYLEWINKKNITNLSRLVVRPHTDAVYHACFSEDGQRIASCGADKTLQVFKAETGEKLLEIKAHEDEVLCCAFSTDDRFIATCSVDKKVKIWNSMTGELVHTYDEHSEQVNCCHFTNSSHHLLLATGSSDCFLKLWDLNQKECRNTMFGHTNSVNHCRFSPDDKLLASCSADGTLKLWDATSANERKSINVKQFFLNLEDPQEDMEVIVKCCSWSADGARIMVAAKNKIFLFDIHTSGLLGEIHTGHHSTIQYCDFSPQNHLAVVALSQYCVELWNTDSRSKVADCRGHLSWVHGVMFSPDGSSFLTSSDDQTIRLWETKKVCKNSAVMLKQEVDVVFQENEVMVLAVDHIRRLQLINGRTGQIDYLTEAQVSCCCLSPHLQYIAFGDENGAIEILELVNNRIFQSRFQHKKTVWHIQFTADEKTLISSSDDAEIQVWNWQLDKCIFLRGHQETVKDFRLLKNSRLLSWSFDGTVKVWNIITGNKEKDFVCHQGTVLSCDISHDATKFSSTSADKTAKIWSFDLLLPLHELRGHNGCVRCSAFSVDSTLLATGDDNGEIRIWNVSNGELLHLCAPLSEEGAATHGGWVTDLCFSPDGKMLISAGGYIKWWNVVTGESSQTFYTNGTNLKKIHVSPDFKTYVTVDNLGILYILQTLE
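Schedule: 30 min preincubation, 50 min reaction, room temperature / System: biochemical Apaf-1 apoptosome reconstitution / Medium: 20 mM HEPES pH 7.5 with CHAPS, BSA / Evaluation: Caspase-3 cleavage activity downstream of Apaf-1 activation / Detection: Caspase-3-released Rh110 fluorescence, 540 nm emission, 480 nm excitation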
Rh110 interf act: interferes with Rh110 fluorescence, flagging false Apaf-1 activators. shares compounds with Apaf1 activ. 980 tested, under 10 active. fluorescence interference (activity change), % at 20 µM, hits read low. Rh110 fluorescence interference, quenched caspase reaction, Ex480/Em540;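 active = mean activity change at or below -40% when tested at 20 µM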
Apaf-1 act conf: Apaf-1 (human) activation, single-dose confirmed; shares compounds with Apaf1 activ; reconstituted apoptosome caspase-3 activity, DEVD-Rh110 fluorescence; hits give low values; activity change, negative = activation, % at 20 µM; actives 5% (n = 980); AID 504617;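 active = mean activity change at or below -40%, meaning activation of 40% or more, at 20 µM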
Apaf1 act interf: counter-screen for Apaf-1 activators: fluorescence interference, dose response; shares compounds with Apaf1 activ; fluorescence interference counterscreen, Apaf-1 activator assay; EC50, µM; 55 tested, under 10 active; call rule not given here
Numbers without * were called inactive; nt = no result shown.

SMILES	Apaf1 activ	Rh110 interf act	Apaf-1 act conf	others
COc1ccc(-c2cc(-c3ccc(F)cc3)nc(N3CCN(C)CC3)n2)cc1	65.3	nt	nt
COc1ccc(C(=O)/C=C/Nc2cc(C)ccn2)cc1	-165.0*	-2.6	16.2
CC(C)c1ccc(S(=O)(=O)/N=C2/C=CC(=O)c3ccccc32)cc1	71.7	nt	nt
O=C1c2ccccc2-c2c1nc1c([n+]2[O-])CCCC1	41.6	nt	nt
Nc1ccc2cn[nH]c2c1	52.4	nt	nt
COc1cc([N+](=O)[O-])cc(/C=N/NC(=O)C(C)Nc2cccc3ccccc23)c1O (centres undefined)	93.2	nt	nt
C#CCOCCOCCOCCNc1nc(N2CCN(C(=O)[C@H]([C@@H](C)CC)n3cc([C@@H](N)Cc4ccc(O)cc4)nn3)CC2)nc(N2CCN(C(=O)[C@H](Cc3cc4ccccc4[nH]3)n3cc([C@@H](N)CC(C)C)nn3)CC2)n1	63.0	nt	nt
Cc1cc(C)n2nc(N)c(N=Nc3ccccc3)c2n1	-4.2	nt	nt
Nc1c(S(=O)(=O)c2cccs2)c2nc3ccccc3nc2n1CCc1ccccc1	70.8	nt	nt
CN(C)S(=O)(=O)N1CCCN(S(=O)(=O)N(C)C)CC1	-313.1*	0.3	14.1
CC(C)c1nc(SCC(=O)c2c[nH]c3ccccc23)n[nH]1	-41.2*	0.6	5.8
c1cc2c3c(cccc3c1)C(N1CCCCC1)=N2	90.9	nt	nt
CC[C@@H](C)[C@@H]1CN([C@@H](CN2CCC[C@H]2CN2C(N)=NC[C@H]2C(C)C)C(C)C)C(=N)N1CCc1ccc(Cl)c(Cl)c1	51.0	nt	nt
Cc1cc(Cl)ccc1NC(=S)NC1CCCC1	-42.3*	11.9	23.1
CCc1ccc(CNc2ccc(O)cc2)cc1	95.9	nt	nt
Cc1ccccc1Cn1cc(/C=N/n2cnnc2)c2ccccc21	-56.8*	1.3	10.6
Oc1cccc(C=NCc2ccccc2)c1O	81.8	nt	nt
Cc1oc2c(c1C(=O)c1ccccc1)C(=O)C(=O)c1ccccc1-2	91.4	nt	nt
CC(=O)N(C)C1=C(N2CCOCC2)C(=O)c2ccccc2C1=O	64.8	nt	nt
COc1cc2c(cc1OC)CN(Cc1cc(=O)oc3cc(C)c(Cl)cc13)CC2	-42.9*	14.1	23.6
CC(=C/c1ccco1)/C=N/NC(=O)CSc1nnc(SCc2ccc(C)cc2)s1	-89.9*	5.7	33.8
CCOc1cccc2sc(N(CCCN(C)C)C(=O)c3ccc(S(=O)(=O)N(CC)Cc4ccccc4)cc3)nc12	67.2	nt	nt
CCOC(=O)Nc1ccc(NCc2ccc(F)cc2)nc1N	96.2	nt	nt
CC(C)Oc1ccc(C(=O)NC2(C(F)(F)F)NC(=O)N(CCCc3ccccc3)C2=O)cc1 (centres undefined)	-44.5*	6.4	16.6
Cc1cccc(C(=O)N/N=C/c2ccncc2)c1	-44.8*	2.4	13.2
SMILES	Apaf1 activ	Rh110 interf act	Apaf-1 act conf	others
CSc1ccc(C=NNc2ccc(S(=O)(=O)Nc3ccccc3C(=O)O)cc2[N+](=O)[O-])cc1	-90.0*	11.2	-132.9*	Apaf1 act interf=>100
Cc1c(CCOC(=O)c2ccc(Cl)cc2Cl)sc[n+]1CC(=O)c1ccccc1	55.9	nt	nt
CCCNS(=O)(=O)c1ccc(CCC(=O)N2CCCCC2)cc1	-511.5*	-2.3	7.5
CCNC(=S)SCCOc1ccc(C)cc1	-127.3*	11.9	19.5
CCCCc1c(C)nn(-c2nnc3c4ccccc4n(CC)c3n2)c1C	46.8	nt	nt
COc1ccc(CCN2CCC(Nc3nc4ccccc4n3Cc3ccc(F)cc3)CC2)cc1	55.5	nt	nt
O=C1NCC(c2ccccc2)C1C(=O)N/N=C\c1ccc(-c2cccc(Cl)c2Cl)o1 (centres undefined)	40.0	nt	nt
O=C(NCc1nc2ccccc2[nH]1)C1=C[C@H](c2ccccc2)C[C@H](OCc2ccc(CO)cc2)O1	-127.3*	4.9	26.9
CC(=O)c1ccc(NC(=O)c2ccc3nc(-c4ccco4)c(-c4ccco4)nc3c2)cc1	51.9	nt	nt
CCOC(=O)c1cc(C#N)c(N2CCN(c3ccccn3)CC2)nc1-c1ccccc1	-443.2*	13.9	20.2
COc1ccc(-c2nc(-c3ccccc3)nc(N3CCN(C)CC3)c2C#N)cc1	41.2	nt	nt
COc1cccc(N2C(=O)CC(Nc3ccc(N4CCOCC4)cc3)C2=O)c1 (centres undefined)	-393.1*	0.6	15.7
Cc1cccc(C)c1NC(=O)c1sc(Cl)nc1C	-201.0*	9.8	10.7
Cc1ccc(S(=O)(=O)/N=C2\C=C(Nc3cccc(C(=O)O)c3)C(=O)c3ccccc32)cc1	93.6	nt	nt
O=C1CCCC2=C1C1(O)C(=O)c3ccccc3C1(O)O2 (centres undefined)	92.1	nt	nt
Oc1ccc(Br)cc1CNc1cccc2cccnc12	90.4	nt	nt
CN(CCO)c1nc(N)c2c(N)nc3c(c2c1C#N)CC(=O)N3C1CCCC1	98.3	nt	nt
CCOCCCNc1nc2nc3ccc(C)cn3c(=O)c2cc1C(=O)NCC1CCCO1 (centres undefined)	-69.0*	-0.6	11.0
Cn1nc(-c2ccc(Cl)cc2)nc2c(=O)n(C)c(=O)nc1-2	99.0	nt	nt
O=C1C(Nc2ccccc2)=C(N2CCCCC2)C(=O)c2ccccc21	93.1	nt	nt
C(=Nc1cccc2c(N=Cc3ccco3)cccc12)c1ccco1	92.5	nt	nt
Cn1c(=O)oc2cc(S(=O)(=O)Nc3ccccc3O)ccc21	-46.2*	9.7	14.3
CCN(CC)CCN(C(=O)c1ccc2c(c1)CCCC2)c1nc2ccc(OC)cc2s1	61.2	nt	nt
COc1ccc2oc(C)c(C(=O)Cn3ccnc3)c2c1	-246.0*	16.7	15.8
Cc1ccc(C)c(NC(=S)Nc2cccc3cnccc23)c1	95.7	nt	nt
SMILES	Apaf1 activ	Rh110 interf act	Apaf-1 act conf	others
O=C1C(O)=C(O)C(=O)c2ccccc21	92.1	nt	nt
CC1=NN(c2ccc(C(=O)O)cc2)C(=O)/C1=C/c1ccc(-c2ccccc2F)o1	57.7	nt	nt
COc1ccc(Cn2nc(-c3ccccc3)c(N3CCCCC3)cc2=O)cc1	46.3	nt	nt
COC(=O)c1ccccc1-c1ccc(/C=C2\C(=O)N(c3ccccc3)N=C2c2ccccc2)o1	62.3	nt	nt	Apaf1 act interf=>100
CCOC(=O)c1cnn(-c2c(Cc3ccccc3)c(C)nc3c(-c4ccccc4)c(C)nn23)c1N	61.6	nt	nt
CSc1nncc(/C(C)=N\Nc2cccc(C)c2)n1	60.5	nt	nt
O=C1CCCC/C1=C\Nc1ccc(Cl)cn1	-72.8*	9.3	16.8
N#CC1=C2SCN(Cc3ccccc3)CN2C(=O)CC1c1cccs1 (centres undefined)	78.5	nt	nt
COc1cc(/C=C2/C(=O)N(c3ccc(C(=O)O)cc3)N=C2C)cc(OC)c1O	77.6	nt	nt
COc1ccc([N+](=O)[O-])cc1NC(=O)CCS(=O)(=O)c1ccc(Br)cc1	-110.8*	-4.5	-100.7*	Apaf1 act interf=>100
COc1ccc(/C=N/NC(=O)c2nn(-c3ccccc3)c(=O)c3c(N)scc23)cc1	60.5	nt	nt
Oc1c(Br)cc(/C=N/NC(=S)NCc2ccco2)cc1Br	-328.7*	-0.3	14.3
